Among the data in ChEMBL document CHEMBL1275592, “AmpN-AmpG operon is essential for expression of L1 and L2 beta-lactamases in Stenotrophomonas maltophilia” (2010) are MIC values, retold here.

Holding throughout (assay type): functional
Experiment [1] has as its system Stenotrophomonas maltophilia. The experiment can be described thus: Antimicrobial activity against ampN deficient Stenotrophomonas maltophilia KJ by agar dilution method. The method, boiled down: (§1)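 MICs were determined in triplicate by standard 2-fold serial agar dilution, following CLSI guidelines.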
(In agar dilution, organisms are placed on agar that contains the substance at set levels.)

For experiment [2], the system named is Stenotrophomonas maltophilia. As to the kind of experiment: Antimicrobial activity against Stenotrophomonas maltophilia KJ by agar dilution method. The method, boiled down: as §1
The test system of experiment [3] is Stenotrophomonas maltophilia. As to the kind of experiment: Antimicrobial activity against Stenotrophomonas maltophilia KJN1 harboring ampN with xylE-Gmomega cassette insertion by agar dilution method. The method, boiled down:
as §1

For experiment [4], the system named is Stenotrophomonas maltophilia. The experiment can be described thus: Antimicrobial activity against Stenotrophomonas maltophilia KJN2 harboring ampN with xylE-Gmomega cassette insertion by agar dilution method. The method, boiled down: as §1
Experiment [5] deals with Stenotrophomonas maltophilia. As to the kind of experiment: Antimicrobial activity against Stenotrophomonas maltophilia KJG harboring ampG with xylE-Gmomega cassette insertion by agar dilution method. The method, boiled down:
as §1

Experiment [6] concerns Stenotrophomonas maltophilia. As to the kind of experiment: Antimicrobial activity against ampN deficient Stenotrophomonas maltophilia KJ harboring ampG with xylE-Gmomega cassette insertion by agar dilution method. The method, boiled down: as §1
For experiment [7], the system named is Stenotrophomonas maltophilia. The experiment can be described thus: Antimicrobial activity against Stenotrophomonas maltophilia KJ harboring pRK415 plasmid by agar dilution method. The method, boiled down: as §1
The test system of experiment [8] is Stenotrophomonas maltophilia. The experiment can be described thus: Antimicrobial activity against Stenotrophomonas maltophilia KJ harboring pRK-NG plasmid by agar dilution method. The method, boiled down: as §1
For experiment [9], the system named is Stenotrophomonas maltophilia. The experiment can be described thus: Antimicrobial activity against Stenotrophomonas maltophilia KJN2 harboring pRK415 plasmid and ampN with xylE-Gmomega cassette insertion by agar dilution method. The method, boiled down: as §1
Experiment [10] deals with Stenotrophomonas maltophilia. As to the kind of experiment: Antimicrobial activity against Stenotrophomonas maltophilia KJN2 harboring pRK-G plasmid and ampN with xylE-Gmomega cassette insertion by agar dilution method. The method, boiled down: as §1
Experiment [11] deals with Stenotrophomonas maltophilia. As to the kind of experiment: Antimicrobial activity against Stenotrophomonas maltophilia KJN2 harboring pRK-NG plasmid and ampN with xylE-Gmomega cassette insertion by agar dilution method. The method, boiled down:
as §1

The test system of experiment [12] is Stenotrophomonas maltophilia. As to the kind of experiment: Antimicrobial activity against Stenotrophomonas maltophilia KJN2 harboring pRK-EcG plasmid and ampN with xylE-Gmomega cassette insertion by agar dilution method. The method, boiled down:
as §1

In general, MIC refers to the least concentration at which growth counts as inhibited. A high value points to weaker potency.

The structures appear in SMILES notation. In brackets after ≈: the same amount, converted by molar mass.

As to `CCN1CCN(C(=O)N[C@@H](C(=O)N[C@@H]2C(=O)N3[C@@H]2SC(C)(C)[C@@H]3C(=O)O)c2ccccc2)C(=O)C1=O` [PIPERACILLIN], the MIC amounted to 32 µg/mL (≈ 61.8 µM) in experiment [1]; 1020 µg/mL (≈ 1980 µM) in experiment [2]; 32 µg/mL (≈ 61.8 µM) in [3]; 16 µg/mL (≈ 30.9 µM) in [4]; 32 µg/mL (≈ 61.8 µM) in [5]; 16 µg/mL (≈ 30.9 µM) in experiment [6]. Besides, the MIC was determined as 1020 µg/mL (≈ 1980 µM) in experiment [7]; 1020 µg/mL (≈ 1980 µM) in [8]; 16 µg/mL (≈ 30.9 µM) in [9]; 32 µg/mL (≈ 61.8 µM) in experiment [10]; 1020 µg/mL (≈ 1980 µM) in experiment [11]; 512 µg/mL (≈ 989 µM) in experiment [12].
